According to ChEMBL document CHEMBL4265991:

Tests used:
[1] = substrate: COc1c(C)c2c(c(O)c1C/C=C(\C)CCC(=O)O)C(=O)OC2; conditions: Cryptococcus neoformans; 0.039 uM
[2] = substrate: COc1c(C)c2c(c(O)c1C/C=C(\C)CCC(=O)O)C(=O)OC2; conditions: Cryptococcus neoformans; 0.039 uM; remark: listed apart in the source
[3] = compound: COc1ccccc1-c1nnc(SC2=CS(=O)(=O)c3ccccc32)o1; test: (§1) Inhibition of recombinant Cryptococcus neoformans His-tagged IMPDH expressed in Escherichia coli BL21 (DE3) at 2.5 uM assessed as Kcat for substrate using NAD as fixed substrate at 700 uM and IMP as second substrate with varying concentrations of 25 to 800 uM (reference value: 21.5 /s)
In short: (§2)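 Recombinant C. neoformans IMPDH, 100 nM final, reaction started by adding enzyme. NADH production monitored at 340 nm. Inhibitor series ran from 20 to 0.31 µM; MPA tested at 312 to 39 nM. Km and Vmax fitted to the Michaelis–Menten equation; inhibition type taken from shifts in Km and Vmax.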

[4] = compound: O=S1(=O)C=C(Sc2nnc(-c3ccccc3)o2)c2ccccc21; test: as §1
In short: as §2

[5] = compound: COc1ccccc1-c1nnc(SC2=CS(=O)(=O)c3ccccc32)o1; test: (§3) Inhibition of recombinant Cryptococcus neoformans His-tagged IMPDH expressed in Escherichia coli BL21 (DE3) at 10 uM assessed as Kcat for substrate using IMP as fixed substrate at 500 uM and NAD as second substrate with varying concentrations of 31.25 to 1300 uM (reference value: 21.5 /s)
In short: as §2

[6] = compound: O=S1(=O)C=C(Sc2nnc(-c3ccccc3)o2)c2ccccc21; test: as §3
In short: as §2

[7] = compound: COc1ccccc1-c1nnc(SC2=CS(=O)(=O)c3ccccc32)o1; test: (§4) Inhibition of recombinant Cryptococcus neoformans His-tagged IMPDH expressed in Escherichia coli BL21 (DE3) at 10 uM assessed as Vmax for substrate using IMP as fixed substrate at 500 uM and NAD as second substrate with varying concentrations of 31.25 to 1300 uM (reference value: 1.5 microM/min)
In short: as §2

[8] = compound: O=S1(=O)C=C(Sc2nnc(-c3ccccc3)o2)c2ccccc21; test: as §4
In short: as §2

[9] = substrate: COc1c(C)c2c(c(O)c1C/C=C(\C)CCC(=O)O)C(=O)OC2; conditions: Cryptococcus neoformans; 0.039 uM; remark: listed apart in the source
[10] = compound: COc1ccccc1-c1nnc(SC2=CS(=O)(=O)c3ccccc32)o1; test: (§5) Inhibition of recombinant Cryptococcus neoformans His-tagged IMPDH expressed in Escherichia coli BL21 (DE3) at 10 uM assessed as Km for substrate using IMP as fixed substrate at 500 uM and NAD as second substrate with varying concentrations of 31.25 to 1300 uM (reference value: 257.5 +/- 23 microM)
In short: as §2

[11] = compound: O=S1(=O)C=C(Sc2nnc(-c3ccccc3)o2)c2ccccc21; test: as §5
In short: as §2

[12] = substrate: COc1c(C)c2c(c(O)c1C/C=C(\C)CCC(=O)O)C(=O)OC2; conditions: Cryptococcus neoformans; 0.078 uM
[13] = compound: COc1ccccc1-c1nnc(SC2=CS(=O)(=O)c3ccccc32)o1; test: (§6) Inhibition of recombinant Cryptococcus neoformans His-tagged IMPDH expressed in Escherichia coli BL21 (DE3) at 10 uM assessed as Km for substrate using NAD as fixed substrate at 700 uM and IMP as second substrate with varying concentrations of 25 to 800 uM (reference value: 257.5 +/- 23 microM)
In short: as §2

[14] = compound: O=S1(=O)C=C(Sc2nnc(-c3ccccc3)o2)c2ccccc21; test: as §6
In short: as §2

[15] = substrate: COc1c(C)c2c(c(O)c1C/C=C(\C)CCC(=O)O)C(=O)OC2; conditions: Cryptococcus neoformans; 0.039 uM; remark: listed apart in the source
[16] = substrate: COc1c(C)c2c(c(O)c1C/C=C(\C)CCC(=O)O)C(=O)OC2; conditions: Cryptococcus neoformans; 0.039 uM; remark: listed apart in the source
[17] = compound: COc1ccccc1-c1nnc(SC2=CS(=O)(=O)c3ccccc32)o1; test: (§7) Inhibition of recombinant Cryptococcus neoformans His-tagged IMPDH expressed in Escherichia coli BL21 (DE3) at 0.3 uM assessed as Km for substrate using NAD as fixed substrate at 700 uM and IMP as second substrate with varying concentrations of 25 to 800 uM (reference value: 257.5 +/- 23 microM)
In short: as §2

[18] = compound: O=S1(=O)C=C(Sc2nnc(-c3ccccc3)o2)c2ccccc21; test: as §7
In short: as §2

[19] = compound: COc1ccccc1-c1nnc(SC2=CS(=O)(=O)c3ccccc32)o1; test: (§8) Inhibition of recombinant Cryptococcus neoformans His-tagged IMPDH expressed in Escherichia coli BL21 (DE3) at 2.5 uM assessed as Km for substrate using IMP as fixed substrate at 500 uM and NAD as second substrate with varying concentrations of 31.25 to 1300 uM (reference value: 257.5 +/- 23 microM)
In short: as §2

[20] = compound: O=S1(=O)C=C(Sc2nnc(-c3ccccc3)o2)c2ccccc21; test: as §8
In short: as §2

[21] = compound: COc1ccccc1-c1nnc(SC2=CS(=O)(=O)c3ccccc32)o1; test: (§9) Inhibition of recombinant Cryptococcus neoformans His-tagged IMPDH expressed in Escherichia coli BL21 (DE3) at 10 uM assessed as Vmax for substrate using NAD as fixed substrate at 700 uM and IMP as second substrate with varying concentrations of 25 to 800 uM (reference value: 1.5 microM/min)
In short: as §2

[22] = compound: O=S1(=O)C=C(Sc2nnc(-c3ccccc3)o2)c2ccccc21; test: as §9
In short: as §2

[23] = substrate: COc1c(C)c2c(c(O)c1C/C=C(\C)CCC(=O)O)C(=O)OC2; conditions: Cryptococcus neoformans; 0.156 uM
[24] = substrate: COc1c(C)c2c(c(O)c1C/C=C(\C)CCC(=O)O)C(=O)OC2; conditions: Cryptococcus neoformans; 0.078 uM; remark: listed apart in the source
[25] = substrate: COc1c(C)c2c(c(O)c1C/C=C(\C)CCC(=O)O)C(=O)OC2; conditions: Cryptococcus neoformans; 0.078 uM; remark: listed apart in the source
[26] = compound: COc1ccccc1-c1nnc(SC2=CS(=O)(=O)c3ccccc32)o1; test: (§10) Inhibition of recombinant Cryptococcus neoformans His-tagged IMPDH expressed in Escherichia coli BL21 (DE3) at 0.3 uM assessed as Kcat for substrate using NAD as fixed substrate at 700 uM and IMP as second substrate with varying concentrations of 25 to 800 uM (reference value: 21.5 /s)
In short: as §2

[27] = compound: O=S1(=O)C=C(Sc2nnc(-c3ccccc3)o2)c2ccccc21; test: as §10
In short: as §2

B1: Inosine-5'-monophosphate dehydrogenase (Cryptococcus neoformans var. neoformans serotype D (strain JEC21 /ATCC MYA-565) (Filobasidiella neoformans)), Q5KP44 (protein)
chain: MADTNPNAPPRSDSLLNPADALKYLEEYPRGDGLSLQELMDSRKNGGLTYNDFLVLPGHISFPASDVSLQSRATKNIVLNTPFLSSPMDTVTEDRMAIALALHGGLGIIHHNCSAEEQAAMVRRVKKYENGFITDPLCLGPDATVGDVLEIKAKFGFCGVPITETGAPNSKLLGIVTGRDVQFQDAETPIKSVMTTEVVTGSSPITLEKANSLLRETKKGKLPIVDSNGHLVSLVARSDLLKNQNYPYASKVPESKQLYCGAAIGTRPGDKDRLKLLAEAGLDVVVLDSSQGDSVYQIEFIKWIKQTYPKIEIIAGNVVTREQAAQLIAAGADGLRIGMGSGSICITQEVMAVGRPQGTAVYAVAEFASRFGIPCIADGGIGNIGHIAKALALGASAVMMGGLLAGTTESPGEYFYHEGKRVKVYRGMGSIEAMEHTQRGSASGKRSILNLDNAATARYFSEADAVKVAQGVSGDVADKGSINKFVPYLFTGLQHSFQDAGVKSVSELHSCARSGSLRFELRTASAQLEGGVHGLNSYTKRLFA
Km [1]: 200 µM | kcat [2]: 1.1 s⁻¹ | kcat [3]: 1 s⁻¹ | kcat [4]: 0.9 s⁻¹ | kcat [5]: 1 s⁻¹ | kcat [6]: 1 s⁻¹ | Vmax [7]: 1 µM/min | Vmax [8]: 1 µM/min | Km [9]: 64 µM | Km [10]: 355 µM | Km [11]: 386 µM | Km [12]: 137 µM | Km [13]: 258 µM | Km [14]: 316 µM | kcat [15]: 0.9 s⁻¹ | Vmax [16]: 1.1 µM/min | Km [17]: 93 µM | Km [18]: 92.5 µM | Km [19]: 358 µM | Km [20]: 336 µM | Vmax [21]: 0.7 µM/min | Vmax [22]: 0.6 µM/min | Km [23]: 32 µM | Km [24]: 53 µM | kcat [25]: 0.6 s⁻¹ | kcat [26]: 1.4 s⁻¹ | kcat [27]: 1.1 s⁻¹
